The subject of data set [1] is TLR4 (RAW 264.7 macrophage cells). In words: Nitric oxide production in RAW 264.7 macrophages, LPS-induced TLR4 activation. Conditions: 50 μM peptide, LPS 50 ng/ml. Format: cell-based. The procedure, abridged: (§1)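 RAW 264.7 macrophages were stimulated with the TLR-specific ligand in the presence or absence of 50 μM peptide. Nitric oxide production was the read-out of pathway activation.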

Another data set has as its target TLR4. Conditions: read-out: KD of full-length MD2 binding to TLR4; cited from earlier work.
The target of data set [2] is extracellular construct (a.a. 1–632) of human TLR4 (Homo sapiens, UniProt O00206). It is filed as binding. The settings on record: fluorescence polarization.
The test system of another data set is RAW 264.7 cells. In words: Cytotoxicity, trypan blue staining, RAW 264.7 cells. It is filed as cell-based.
A further data set deals with whole human blood. In words: Haemolysis in whole human blood. It is filed as cell-based. The settings on record: concentrations up to 500 μM.
Data set [3] relates to rats subjected to CCI of the sciatic nerve. In words: Chronic constriction injury. It is filed as in vivo. Conditions: rat CCI; intrathecal; summary in words. Summed up:
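Rats underwent chronic constriction injury and were tested at baseline, then on days 4 and 11 after surgery to confirm allodynia. After a pre-drug assessment, peptide was delivered intrathecally into the peri-spinal cerebrospinal fluid by the lumbar approach, at approximately 250 μM final in the intrathecal space. Vehicle was saline. Allodynia was reassessed 1, 3 and 24 h after injection.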

Data set [4] relates to TLR2/TLR6 (RAW 264.7 macrophage cells). It is filed as cell-based. Conditions: 50 μM peptide, PGN 50 μg/ml. The procedure, abridged:
as §1

A further data set relates to BV2 cells. As to the kind of experiment: Cytotoxicity, trypan blue staining, BV2 cells. It is filed as cell-based.
A further data set relates to TLR4/MD2 complex. The settings on record: previously reported; cited from earlier work.
In another data set the test system is HEK 293 cells. As to the kind of experiment: Cytotoxicity, trypan blue staining, HEK 293 cells. It is filed as cell-based.
The test system of a further data set is rats. In words: Behavioural observation after peptide injection. It is filed as in vivo, rat. The settings on record: rats of the CCI test; intrathecal injection of peptide stock solutions.
The test system of data set [5] is TLR1/TLR2 (RAW 264.7 macrophage cells). Format: cell-based. The settings on record: 50 μM peptide, Pam3CSK4 250 ng/ml. The procedure, abridged:
as §1

Consider 3 substances from PMC3374877 (Chembiochem, 2011).

Entries after “also recorded” stand apart in the source; their conditions may differ. Bridges are numbered along the chain shown (N, C = ends). Where no end group is shown, it is not given here.

extracellular construct (a.a. 1–632) of human TLR4, sequence (O00206 24-632): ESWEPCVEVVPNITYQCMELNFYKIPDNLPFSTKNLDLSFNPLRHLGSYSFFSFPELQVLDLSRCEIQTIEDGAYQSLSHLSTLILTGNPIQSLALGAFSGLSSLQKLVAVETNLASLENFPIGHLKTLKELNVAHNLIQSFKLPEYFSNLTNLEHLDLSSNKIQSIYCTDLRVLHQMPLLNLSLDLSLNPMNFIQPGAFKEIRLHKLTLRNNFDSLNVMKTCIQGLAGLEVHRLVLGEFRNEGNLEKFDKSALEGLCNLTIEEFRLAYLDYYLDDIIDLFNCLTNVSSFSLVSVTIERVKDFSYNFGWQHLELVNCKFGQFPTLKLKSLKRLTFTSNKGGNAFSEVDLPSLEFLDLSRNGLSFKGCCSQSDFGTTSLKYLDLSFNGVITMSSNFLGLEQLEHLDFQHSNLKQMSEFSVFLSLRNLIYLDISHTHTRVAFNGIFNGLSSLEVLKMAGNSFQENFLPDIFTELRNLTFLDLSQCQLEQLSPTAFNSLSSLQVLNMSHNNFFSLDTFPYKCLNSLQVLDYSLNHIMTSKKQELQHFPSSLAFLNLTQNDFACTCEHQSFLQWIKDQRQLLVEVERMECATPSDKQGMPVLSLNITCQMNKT

As for “CRGSAAAYSFCAALAGA (disulfide 1-11 (inferred)) [MD2-III]”, the “inhibition of TLR4 signalling (NO production)” value in data set [1] was “no inhibition on the TLR4 signaling; also recorded: no inhibitory effect on the TLR4 signaling”.

In the case of “full-length MD2: myeloid differentiation factor 2, accessory protein required for TLR4 activation”, at TLR4, the dissociation constant Kd is 12 nM.

Take “CRGSDDDYSFCRALKGE (disulfide 1-11 (inferred)) [MD2-I]”: in data set [2] (TLR4 titrated, in words), the “binding activity toward TLR4 (change in polarization)” value is reported as “robust increase”. Moreover, the maximum polarization value result in [2] (plateau upon addition of TLR4) is on record as “approximately 0.25”. In addition, the cytotoxicity result with RAW 264.7 cells, in the data set on BV2 cells and in the data set on HEK 293 cells was “little cytotoxicity” in each case. The haemolysis entry in the data set on whole human blood is given as “does not induce haemolysis”. The “suppression of neuropathic pain in vivo (summary statement)” value in [3] was “moderate potency in an animal model; also recorded: able to suppress neuropathic pain in animal models; also recorded: could suppress neuropathic pain in vivo”. Also, the “inhibition of TLR2/TLR6 signalling (NO production)” value in [4] is reported as “negligible inhibitory effects; also recorded: without affecting other homologous TLRs”. In addition, the “inhibition of TLR4 signalling, LPS antagonism” value in the data set on TLR4/MD2 complex was “abolishes TLR4 signalling by antagonizing its native ligand, lipopolysaccharide (LPS), binding to the TLR4/MD2 complex”. Further, in the data set with rats, the “abnormal behaviours after injection” value is “no abnormal behaviours were observed”. Besides, the “inhibition of TLR1/2 signalling (NO production)” value in [5] is “negligible inhibitory effects; also recorded: without affecting other homologous TLRs”. Besides, in data set [1], the “inhibition of TLR4 signalling (NO production)” value is on record as “significant reduced signals of LPS-induced TLR4 activation; also recorded: selectively inhibits the NO production induced by LPS”.
